# Screens from PubChem.
# Jurkat NFkB inh – inhibitors of the PMA/ionomycin-induced NF-kB reporter in Jurkat cells | PMA/ionomycin-induced NF-kB luciferase reporter, luminescence | inhibition, % at 4 µM | hit rate 0.53% among 330,000 | AID 435003; in the data active = inhibition above about 50%
# TAG inh – inhibitors of triacylglycerol accumulation; H9c2 cells, Nile Red lipid (TAG) fluorescence; cells loaded with 200 µM oleic acid; hit rate 0.66% among 230,000; AID 651582; inhibition, % at 12.5 µM;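 active = pattern-corrected inhibition of lipid staining of at least 50% with the nuclear-stain viability signal not falling by more than 50%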;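 note: 0% = DMSO wells and 100% = triacsin C control wells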
# 697 NFkB inh – lowers PMA/ionomycin-induced NF-kB signal in 697 B cells; 697 B-cell NF-kB luciferase reporter, 16 h; inhibition, % at 4 µM; hit rate 0.33% among 330,000; AID 435022; in the data active = inhibition above about 35%
# Lipid droplet – modulators of hepatic lipid droplet formation; hit rate 0.4% among 240,000; inhibition, % at 6.5 µM; AML12 mouse hepatocytes, oleate lipid droplets, BODIPY imaging;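 active = lipid droplet intensity inhibited by at least 50%, with more than 500 cells counted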
#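 Material: mouse AML12 hepatocyte cell line, fixed after treatment; Timing: compound with oleate, overnight; Technique: high-content imaging of BODIPY-stained droplets and DAPI nuclei; Probe or stimulus: oleate, 100 µM final; Dosing: compound at 6.5 µM only.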
# APP 5UTR inh – APP translation inhibition; SH-SY5Y APP 5'UTR-luciferase reporter, luminescence; inhibition, % at 2 µM; hit rate 0.82% among 190,000; AID 1285;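 active = inhibition above a set limit, derived from the sample mean plus 3 SD, cut at about 45% in these data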
# aSyn 5UTR inh – MLPCN primary screen, SNCA 5' untranslated region | alpha-synuclein 5'UTR reporter, inhibitor activity | inhibition, % (tested at 7.5 µM) | hit rate 0.82% among 300,000 | AID 1813; in the data active = inhibition above about 60%;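 note: H4 neuroglioblastoma cells stably carrying SNCA 5'UTR luciferase fusion; 0% = DMSO wells and 100% = positive control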
# Jurkat NFkB conf – inhibitors of the PMA/ionomycin-induced NF-kB reporter in Jurkat cells, retest. shares compounds with Jurkat NFkB inh. Jurkat NF-kB luciferase, 16 h. inhibition, % at 4 µM. hit rate 27% among 2,700;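 active = inhibition reaching about 45% at 4 µM in either replicate, limit read from the data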;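 note: plate controls were PMA/ionomycin stimulated DMSO wells for no effect and unstimulated DMSO wells for full effect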
# Active calls of the source: *; ? = inconclusive; . = not tested or not shown. Sampled rows, rich in hits. Any-hit rate of the full collection: about 1.9%.
SMILES,Jurkat NFkB inh,TAG inh,697 NFkB inh,Lipid droplet,APP 5UTR inh,aSyn 5UTR inh,Jurkat NFkB conf
CCOC(=O)c1cc([N+](=O)[O-])sc1NC(=O)c1ccc(S(=O)(=O)N2CC3(C)CC2CC(C)(C)C3)cc1 (stereo unspecified),57*,.,-3,0,8,?,25
CCN(CC)CCCNc1nc2ccccc2c2[nH]c3ccc(OC)cc3c12,.,130,.,.,.,.,.
CC(C)Nc1ccc(C(CC(N)=O)NC(=O)c2ccc(Br)cc2)cc1[N+](=O)[O-] (stereo unspecified),59*,.,-3,8,.,-9,45
S=C(NCCCN1CCOCC1)NN=C1c2ccccc2-c2ccccc21,.,27,.,.,.,.,.
O=C(Nc1ccc2c(c1)CCC2)c1ccc(F)cc1,-201,.,-230,2,-197,-16,-91
C=CCN1C(=O)c2ccccc2Sc2ccc(C(=O)NC(C)C)cc21,-37,.,-1,0,.,23,.
CCOc1ccccc1C(=O)Nc1cc(C)ccc1NC(=O)c1ccco1,-5,0,20,-22,.,0,.
CCC(Oc1ccccc1)C(=O)N1CCN(S(=O)(=O)c2ccccc2)CC1 (stereo unspecified),-18,-20,2,.,.,.,.
COCCC(=O)N1CCC(Oc2ccc(C(=O)NC(C)CCn3cccn3)cc2)CC1 (stereo unspecified),-3,11,-9,-22,.,1,.
Cc1cc(C(=O)Cn2cc(C(F)(F)F)ccc2=O)c(C)n1-c1ccccc1,16,.,-18,-20,-4,23,.
COc1ccc(CN2CCC(C(=O)Nc3ccc(Oc4cccnc4)cc3)CC2)c(C)c1C,54*,.,-41,-8,.,37,31
COc1ccc(S(=O)(=O)N(C)C[C@H]2Oc3ccc(NC(=O)c4ccncc4)cc3C(=O)N([C@H](C)CO)C[C@@H]2C)cc1,10,3,19,.,.,.,.
C(=N\Nc1nc2ccccc2[nH]1)/c1ccccc1,-68,13,-72,16,-128,-175,.
COc1ccc(Br)c(C(=O)Nc2cccc(S(=O)(=O)N3CCOCC3)c2)c1,7,10,-3,.,.,.,.
CN(C)S(=O)(=O)c1cccc(C(=O)Nc2ccc3c(c2)CCC3)c1,-162,.,-216,8,.,-115,-143
Cc1ccc(NC(=O)Nc2ccc3c(c2)N(C)C(=O)CS3)nc1,10,.,-78,-12,1,-11,.
COc1ccccc1CNS(=O)(=O)c1ccc(-c2cnc(C3CC3)o2)cc1,51*,.,-54,-81,.,61,50*
CC(=O)Nc1ccc(S(=O)(=O)N2CCSc3ccccc32)cc1,56*,34,-79,.,.,.,49*
Cc1cc(F)ccc1S(=O)(=O)N1CCCOC1CNC(=O)C(=O)NC1CC1 (stereo unspecified),2,.,-3,-6,.,-4,.
CC(=O)Nc1ccc(S(=O)(=O)N2c3ccccc3C(C)=CC2(C)C)cc1,62*,28,-25,-124,89*,121*,53*
O=C(NCc1ccco1)c1cc(-c2ccccn2)nc2ccccc12,1,.,15,.,17,16,.
O=C(CSc1nnc(-c2ccccc2NC(=O)c2ccccc2)o1)OC1CCCCC1,1,0,18,.,-4,.,.
O=C1NC(=O)C(=CC=Cc2ccccc2)S1,.,2,.,.,.,.,.
CCCNC(=O)C1(C)CCCN(C(=O)c2cc(C)n(C(C)(C)C)n2)C1 (stereo unspecified),.,-2,.,.,.,.,.
CC1CC(C)CN(S(=O)(=O)c2ccc(NC(=O)c3ccc(=O)[nH]c3)cc2)C1 (stereo unspecified),54*,44,-36,.,.,.,49*
SMILES,Jurkat NFkB inh,TAG inh,697 NFkB inh,Lipid droplet,APP 5UTR inh,aSyn 5UTR inh,Jurkat NFkB conf
CCCCn1cnc2c(c(-c3ccccc3)c(-c3ccccc3)n2Cc2ccco2)c1=N,81*,7,-7,-1,.,31,4
COc1ccc(NC(=O)c2cccc([N+](=O)[O-])c2)cc1,-29,0,-10,0,-7,-105,.
Cc1ccc(C(=O)NC2CCC(C)CC2)s1 (stereo unspecified),-164,10,-157,.,.,-92,-66
COc1cccc2sc3ccc(C#CC4(O)CCCCC4)cc3c(=O)c12,-194,-13,-117,15,.,-191,-47
COc1ccc(NC(=O)CN(c2ccccc2F)S(=O)(=O)c2ccc(C)cc2)c(OC)c1,-21,.,-28,-4,.,12,.
CC(C)(C)c1ccc(C(=O)NCC(=O)NCC(C)(C)N2CCOCC2)cc1,-11,9,3,.,.,.,.
